Experimental data collected from several papers.
Lines come from different studies, so protocols differ.
Target: Tyrosine-protein kinase Fer (FER, Homo sapiens, UniProt P16591)

Structure (SMILES) | observed | technique | concentration | remaining binding
Cc1cnn2ncc(-c3ccnc(N(C)C)n3)c2c1 | binding | – | 1 µM | 92%
O=C(c1ccc(Nc2ncc(Cl)c(-c3cc4ccccc4s3)n2)cc1)N1CCC(N2CCCC2)CC1 | binding | competition with immobilised ligand | 1 µM | 76%
O=C(Nc1c[nH]nc1C(=O)NC1CCNCC1)c1cc(F)cc(F)c1 | binding | competition with immobilised ligand | 1 µM | 100%
Cc1c(C(=O)O)cc(-c2ccc(C3CCNCC3)cc2)c2ccc(-c3ccc(C(F)(F)F)cc3)cc12 | binding | competition with immobilised ligand | 1 µM | 100%
CCN1CCN(Cc2ccc(C(=O)Nc3ccc(C)c(Oc4ccc5c(c4)CC(=O)N5)c3)cc2C(F)(F)F)CC1 | binding | competition with immobilised ligand | 1 µM | 100%
O=C(NCCCN1CCOCC1)c1ccc(Nc2ncc(Cl)c(-c3ccc(Cl)s3)n2)cc1 | binding | competition with immobilised ligand | 1 µM | 86%
CO[C@H]1CC[C@H](CNc2ccc(S(=O)(=O)NC(=O)c3ccc(N4CCN(CC5=C(c6ccc(Cl)cc6)CC(C)(C)CC5)CC4)cc3Oc3cnc4[nH]ccc4c3)cc2[N+](=O)[O-])CC1 | cell-free assay | competition with immobilised ligand | 1 µM | 67%
CC1CCCN1c1nccc(-c2cnn3ncccc23)n1 (stereo not drawn) | binding | – | 1 µM | 100%
CS(=O)(=O)c1cc(C2(NC(=O)c3cncc4c3cnn4-c3ccc(F)cc3)CC2)ccn1 | cell-free assay | competition with immobilised ligand | 1 µM | 100%
C=CC(=O)N1CCC(C(=O)NCC(=O)N2CCN(c3nc(-c4cnc(N)nc4C(F)F)nc(N4CCOCC4)n3)CC2)CC1 | binding | competition with immobilised ligand | 1 µM | 87%
COc1cnc(Nc2cccc(S(N)(=O)=O)c2)nc1N1CCN(c2ccccc2)C(=O)C1 | binding | competition with immobilised ligand | 1 µM | 100%
CN(CCCC(F)(F)F)c1nccc(-c2cnn3ncccc23)n1 | binding | – | 1 µM | 65%
C[C@@H](c1ccc(-n2cnc3c(N)ncnc32)cc1)N1CCc2nn(C)c(Cc3ccccc3)c2C1=O | binding | competition with immobilised ligand | 0.1 µM | 100%
CN(C)c1nccc(-c2cnn3ncccc23)n1 | binding | – | 1 µM | 97%
COc1ccc2cc(OCC3(C(=O)O)CN(C(=O)c4ccc(F)cc4)C3)ccc2c1 | cell-free assay | competition with immobilised ligand | 1 µM | 74%
COc1cnc(Nc2cccc(S(N)(=O)=O)c2)nc1N1CCN(c2ccccc2)CC1 | binding | competition with immobilised ligand | 1 µM | 100%
C[C@H]1CCN(c2nccc(-c3cnn4ncccc34)n2)C1 | binding | – | 1 µM | 93%
CC(=O)C1=C(C)N(c2cccc(C(F)(F)F)c2)C(=O)N[C@@H]1c1ccc(C#N)nc1 | cell-free assay | competition with immobilised ligand | 1 µM | 96.9%
O=C(c1ccc(Nc2ncc(Cl)c(-c3ccc(Cl)s3)n2)cc1)N1CCC(N2CCCC2)CC1 | binding | competition with immobilised ligand | 1 µM | 81%
CCC(=O)N[C@@H]1CC[C@H](C(=O)N(C)c2ccc(-c3nc4ccccc4o3)cc2)C1 | cell-free assay | competition with immobilised ligand | 1 µM | 99%
F[C@@H]1CCN(c2nccc(-c3cnn4ncccc34)n2)C1 | binding | – | 1 µM | 81%
